Measurements: paper PMC3210410 (Bioorganic & medicinal chemistry letters, 2011)
Read-outs that look alike come from different tables or passages of the source.

Key:
Type in all cases: biochemical
ADAM17/TACE = ADAM17/TACE (Homo sapiens, UniProt P78536); assay: TACE inhibition; details: data not shown
MMP-13 [1] = biological target: T1, MMP-13 (Homo sapiens, UniProt P45452); assay: Dual inhibition kinetic assays; details: compound 4 with either compound 1 or 3
MMP-13 [2] = biological target: T1, MMP-13; assay: FRET triple-helical peptide; details: for MMP-13 % Inhibition: 40 μM compound, fTHP-15 substrate, triplicate
How it was run: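 Triple-helical fTHP-15 FRET substrate, whose conformation engages protease secondary binding sites (exosites), cleaved by MMP-13 with each test compound at 40 μM. Activity is reported as percent inhibition from triplicate assays.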

MMP-13 [3] = biological target: T1, MMP-13; assay: RP-HPLC-based secondary screen for artifactual inhibition; details: data not shown
How it was run: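 Checks for fluorescence artifacts in the FRET assay. […] fTHP-15 substrate is analysed by RP-HPLC before and after adding test compound, so fluorescence interference can be separated from true inhibition of MMP-13.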

MMP-13 [4] = biological target: T1, MMP-13; assay: Single inhibitor kinetic assays with MMP-13 and fTHP-15; details: for mode of inhibition of MMP-13-mediated hydrolysis of the fTHP: Lineweaver-Burk plot, lines crossing on X axis

Sequence of ADAM17/TACE (P78536 215-824): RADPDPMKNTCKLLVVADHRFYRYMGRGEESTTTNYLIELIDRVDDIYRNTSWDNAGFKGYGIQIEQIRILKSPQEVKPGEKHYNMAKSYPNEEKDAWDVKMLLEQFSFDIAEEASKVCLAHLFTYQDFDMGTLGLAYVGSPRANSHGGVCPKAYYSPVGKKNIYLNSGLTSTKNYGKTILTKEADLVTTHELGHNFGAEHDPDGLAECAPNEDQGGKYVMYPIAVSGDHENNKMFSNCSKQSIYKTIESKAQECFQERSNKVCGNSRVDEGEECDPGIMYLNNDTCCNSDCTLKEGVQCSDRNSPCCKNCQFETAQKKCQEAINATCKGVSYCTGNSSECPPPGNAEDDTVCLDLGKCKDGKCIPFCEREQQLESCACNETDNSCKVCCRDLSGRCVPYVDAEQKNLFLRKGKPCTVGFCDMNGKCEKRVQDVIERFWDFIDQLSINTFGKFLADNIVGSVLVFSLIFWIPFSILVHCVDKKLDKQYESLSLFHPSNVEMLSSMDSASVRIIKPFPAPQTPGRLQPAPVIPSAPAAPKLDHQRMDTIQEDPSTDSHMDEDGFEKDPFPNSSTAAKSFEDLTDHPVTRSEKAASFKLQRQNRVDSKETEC

In the case of `Oc1nc(SCc2ccc(Cl)cc2)nc2c1CCC2` [Compound 4], the “inhibition of TACE” value (ADAM17/TACE) was “do not inhibit”, the “binding relation in dual inhibition kinetics” value (MMP-13 [1]) was “non-mutually exclusive binding” and the inhibition at 40 µM (MMP-13 [2]; read-out: Inhibition (%) at [inhibitor] = 40 μM, MMP-13) was 51%.
In the case of `CCCc1cc(O)nc(SCc2ccc(Cl)cc2)n1` [Compound 9], the “MMP-13 % Inhibition” value (MMP-13 [2]; SD <10% (Table 1)) was “inactive”.
In the case of `Oc1nc(SCc2ccc(Cl)cc2)nc2ccccc12` [Compound 16], the “MMP-13 % Inhibition” value (MMP-13 [2]; SD <10% (Table 1)) was “inactive”.
In the case of `Oc1[nH]c(SCc2ccc(Cl)cc2)nc2nncc1-2` [Compound 17], the “MMP-13 % Inhibition” value (MMP-13 [2]; SD <10% (Table 1)) was “inactive”.
With `O=c1[nH]c(SCc2ccc(Cl)cc2)nc(O)c1Cc1ccccc1` [Compound 18] the “MMP-13 % Inhibition” value (MMP-13 [2]; SD <10% (Table 1)) was “inactive”.
`CC(=O)Nc1c(O)nc(SCc2ccc(Cl)cc2)nc1O` [Compound 19] was tested, and the “MMP-13 % Inhibition” value (MMP-13 [2]; SD <10% (Table 1)) was “inactive”.
In the case of `Cc1ccc(CSc2nc(O)c3c(n2)CCC3)cc1` [Compound 20, 2-[(4-methylphenyl)methylsulfanyl]-1,5,6,7-tetrahydrocyclopenta[d]pyrimidin-4-one], the “inhibition of TACE” value (ADAM17/TACE) was “do not inhibit”, the “inhibition in RP-HPLC secondary screen” value (MMP-13 [3]) was “inhibitors” and the inhibition at 40 µM (MMP-13 [2]; read-out: MMP-13 % Inhibition) was 68.7%. For the same compound, the “mode of inhibition of MMP-13-mediated hydrolysis of the fTHP” value (MMP-13 [4]) was “non-competitive” and the “fold more potent as MMP-13 inhibitor than lead compound 4” value (MMP-13 [4]; relative to compound 4) was “approximately 5 fold”.
In the case of `COC(=O)c1ccc(CSc2nc3c(c(=O)[nH]2)CCC3)cc1` [Compound 24, methyl 4-[(4-oxo-1,5,6,7-tetrahydrocyclopenta[d]pyrimidin-2-yl)sulfanylmethyl] benzoate], the “inhibition of TACE” value (ADAM17/TACE) was “do not inhibit”, the “inhibition in RP-HPLC secondary screen” value (MMP-13 [3]) was “inhibitors” and the inhibition at 40 µM (MMP-13 [2]; read-out: MMP-13 % Inhibition) was 62.5%. For the same compound, the “mode of inhibition of MMP-13-mediated hydrolysis of the fTHP” value (MMP-13 [4]) was “non-competitive”.
For `O=C(CSc1nc2c(c(=O)[nH]1)CCC2)c1ccccc1` [Compound 30], the “MMP-13 % Inhibition” value (MMP-13 [2]; SD <10% (Table 2)) was “inactive”.
`O=c1[nH]c(SCc2coc(-c3cccc(Cl)c3)n2)nc2c1CCC2` [Compound 31] was tested, and the “MMP-13 % Inhibition” value (MMP-13 [2]; SD <10% (Table 2)) was “inactive”.
In the case of `Cc1oc(-c2cccc(Cl)c2)cc1CSc1nc2c(c(=O)[nH]1)CCC2` [Compound 32], the “MMP-13 % Inhibition” value (MMP-13 [2]; SD <10% (Table 2)) was “Inactive”.
`Cc1cccc(CSc2nc(O)c3c(n2)CCCC3)c1` [Compound 34] was tested, and the “MMP-13 % Inhibition” value (MMP-13 [2]; SD <10% (Table 2)) was “inactive”.
